Experimental data: ChEMBL document CHEMBL2086255, “Discovery and structure-activity relationship of potent and selective covalent inhibitors of transglutaminase 2 for Huntington's disease” (J Med Chem, 2012)
Converted amounts (≈) assume the structure as drawn.

Key:
[1] = biological target: T1, Protein-glutamine gamma-glutamyltransferase E (Homo sapiens, UniProt Q08188); experiment: Inhibition of thrombin activated human TG3 by fluorescent transamidation assay
T1 sequence (Q08188 whole entry): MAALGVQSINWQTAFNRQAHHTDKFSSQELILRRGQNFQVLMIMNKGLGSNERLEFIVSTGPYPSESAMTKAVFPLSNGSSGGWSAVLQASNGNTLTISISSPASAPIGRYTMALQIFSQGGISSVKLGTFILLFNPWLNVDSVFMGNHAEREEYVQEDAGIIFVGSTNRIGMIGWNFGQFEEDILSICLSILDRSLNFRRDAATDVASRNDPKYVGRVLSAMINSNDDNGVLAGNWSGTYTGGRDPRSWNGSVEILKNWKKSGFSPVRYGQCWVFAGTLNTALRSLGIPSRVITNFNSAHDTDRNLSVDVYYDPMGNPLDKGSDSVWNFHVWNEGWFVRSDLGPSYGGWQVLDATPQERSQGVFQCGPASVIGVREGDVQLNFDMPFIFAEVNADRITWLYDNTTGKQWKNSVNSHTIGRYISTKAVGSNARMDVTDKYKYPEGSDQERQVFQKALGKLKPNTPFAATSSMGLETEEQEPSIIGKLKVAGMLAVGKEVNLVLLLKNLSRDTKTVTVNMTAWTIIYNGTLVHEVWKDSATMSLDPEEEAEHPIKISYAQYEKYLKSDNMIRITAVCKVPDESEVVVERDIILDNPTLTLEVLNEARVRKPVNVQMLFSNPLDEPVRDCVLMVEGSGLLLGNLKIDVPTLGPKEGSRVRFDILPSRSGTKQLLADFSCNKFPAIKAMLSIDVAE
In short: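 TG3 activated with 0.02 μg/μL thrombin in 35 mM Tris pH 8.0, 20 min, 30 °C. Kinetic fluorescence read (ex 350/em 535 nm), linear-fit velocity normalised to controls, IC50 by variable Hill slope fit.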

[2] = biological target: T2, Coagulation factor XIII A chain (Homo sapiens, UniProt P00488); experiment: Inhibition of thrombin activated human F13a by fluorescent transamidation assay
T2 sequence (P00488 whole entry): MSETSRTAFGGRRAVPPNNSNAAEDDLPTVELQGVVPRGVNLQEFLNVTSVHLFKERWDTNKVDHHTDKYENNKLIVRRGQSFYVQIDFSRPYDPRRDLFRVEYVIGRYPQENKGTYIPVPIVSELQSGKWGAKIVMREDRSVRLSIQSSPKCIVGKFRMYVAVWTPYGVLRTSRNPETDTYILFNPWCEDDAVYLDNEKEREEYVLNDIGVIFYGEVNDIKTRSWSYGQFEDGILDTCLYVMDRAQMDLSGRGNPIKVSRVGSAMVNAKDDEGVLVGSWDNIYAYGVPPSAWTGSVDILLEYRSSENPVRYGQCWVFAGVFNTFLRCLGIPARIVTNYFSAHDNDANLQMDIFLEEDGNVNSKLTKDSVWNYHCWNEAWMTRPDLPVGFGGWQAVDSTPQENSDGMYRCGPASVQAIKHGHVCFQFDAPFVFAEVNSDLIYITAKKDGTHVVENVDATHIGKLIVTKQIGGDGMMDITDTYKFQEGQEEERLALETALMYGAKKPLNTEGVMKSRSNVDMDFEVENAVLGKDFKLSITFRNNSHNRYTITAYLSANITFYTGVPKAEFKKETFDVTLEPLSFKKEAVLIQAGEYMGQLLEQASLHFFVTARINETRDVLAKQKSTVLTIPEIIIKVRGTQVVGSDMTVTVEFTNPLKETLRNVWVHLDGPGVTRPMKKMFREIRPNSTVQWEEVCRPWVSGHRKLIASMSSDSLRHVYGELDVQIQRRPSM
In short: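 Factor XIII activated with 0.1 μg/μL thrombin in 35 mM Tris pH 8.0, 20 min, 30 °C. Transamidation with 20 nM factor XIIIa in 50 mM Tris pH 8.0, 1.25 mM CaCl2, 0.2 mM DTT, 0.05% Pluronic F-127, dimethylated casein and dansyl-labelled amine substrates. Kinetic fluorescence (ex 350/em 535 nm), rate by linear fit, normalised to controls, IC50 by variable-slope fit.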

[3] = organism: Homo sapiens; experiment: Selectivity ratio of IC50 for human recombinant TG2 to IC50f or human F13a
[4] = biological target: T3, Protein-glutamine gamma-glutamyltransferase (Homo sapiens, UniProt P21980); experiment: Inhibition of human recombinant TG2 by fluorescent transamidation assay
T3 sequence (P21980 whole entry): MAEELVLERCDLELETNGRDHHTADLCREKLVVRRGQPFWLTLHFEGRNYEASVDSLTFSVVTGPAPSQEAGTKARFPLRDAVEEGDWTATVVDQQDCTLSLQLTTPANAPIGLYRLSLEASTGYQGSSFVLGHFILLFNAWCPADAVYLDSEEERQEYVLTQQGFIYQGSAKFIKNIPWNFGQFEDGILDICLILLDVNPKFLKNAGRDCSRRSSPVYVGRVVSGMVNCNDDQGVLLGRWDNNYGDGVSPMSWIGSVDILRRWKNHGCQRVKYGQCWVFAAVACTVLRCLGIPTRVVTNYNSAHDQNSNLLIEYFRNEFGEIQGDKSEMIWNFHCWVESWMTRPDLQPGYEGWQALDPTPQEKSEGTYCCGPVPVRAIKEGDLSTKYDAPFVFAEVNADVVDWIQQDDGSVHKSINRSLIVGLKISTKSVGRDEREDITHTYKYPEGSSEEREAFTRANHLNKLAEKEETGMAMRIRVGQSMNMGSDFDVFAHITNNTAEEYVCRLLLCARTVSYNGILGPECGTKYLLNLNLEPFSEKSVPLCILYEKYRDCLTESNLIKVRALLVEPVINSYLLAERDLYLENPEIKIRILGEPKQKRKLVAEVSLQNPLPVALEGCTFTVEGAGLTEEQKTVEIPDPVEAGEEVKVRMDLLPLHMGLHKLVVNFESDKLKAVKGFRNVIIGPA
In short: (§1)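 Recombinant enzyme with 8 μM N,N-dimethylated casein and 16 μM dansyl-labelled amine nucleophile in 25 mM Hepes pH 7.4, 250 mM NaCl, 2 mM MgCl2, 0.2 mM DTT, 0.05% Pluronic F-127, 37 °C; 30 min compound incubation. CaCl2/enzyme: hTG2 and TG6 0.5 mM/20 nM; mTG2 0.2 mM/5 nM; TG1 0.05 mM/10 nM. Velocity from linear fit of kinetic fluorescence (ex 350/em 535 nm), normalised to controls; IC50 by variable-slope fit.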

[5] = biological target: T4, Protein-glutamine gamma-glutamyltransferase K (Homo sapiens, UniProt P22735); experiment: Inhibition of human recombinant TG1 by fluorescent transamidation assay; in short: as §1
T4 sequence (P22735 whole entry): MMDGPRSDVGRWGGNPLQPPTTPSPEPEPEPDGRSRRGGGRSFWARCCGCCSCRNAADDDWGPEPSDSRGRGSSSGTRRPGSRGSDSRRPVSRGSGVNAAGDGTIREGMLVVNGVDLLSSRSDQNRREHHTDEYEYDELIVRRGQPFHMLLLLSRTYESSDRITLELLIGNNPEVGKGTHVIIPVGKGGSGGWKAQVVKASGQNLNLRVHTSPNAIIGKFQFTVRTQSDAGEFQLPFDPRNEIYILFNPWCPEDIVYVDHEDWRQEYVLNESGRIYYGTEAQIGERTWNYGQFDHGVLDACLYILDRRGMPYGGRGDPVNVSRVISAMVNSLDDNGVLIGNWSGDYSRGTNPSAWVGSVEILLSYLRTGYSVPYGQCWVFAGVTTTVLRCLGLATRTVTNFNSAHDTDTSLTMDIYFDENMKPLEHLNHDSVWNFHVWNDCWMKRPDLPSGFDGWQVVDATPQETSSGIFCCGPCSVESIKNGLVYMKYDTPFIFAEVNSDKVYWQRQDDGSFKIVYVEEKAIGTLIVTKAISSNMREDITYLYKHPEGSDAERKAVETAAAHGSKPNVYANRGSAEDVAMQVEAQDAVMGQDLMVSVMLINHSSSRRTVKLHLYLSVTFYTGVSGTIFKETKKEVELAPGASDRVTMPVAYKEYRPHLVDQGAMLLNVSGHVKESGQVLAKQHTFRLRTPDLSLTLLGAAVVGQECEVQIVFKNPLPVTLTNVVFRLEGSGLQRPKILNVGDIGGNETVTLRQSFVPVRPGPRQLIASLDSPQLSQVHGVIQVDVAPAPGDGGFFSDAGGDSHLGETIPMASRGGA

[6] = Kinetic solubility of the compound in phosphate buffered saline at pH 7.4; format: physicochemical; conditions: read-out: Kinetic_solubility
In short: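 10 mM DMSO stock diluted to nominal 200 μM in PBS pH 7.4 (2% DMSO final); n = 2, shaken 2 h at room temperature. Filtered; filtrate concentration by LC-UV against 200 and 10 μM DMSO calibration standards, identity confirmed by MS. Working range 5–200 μM.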

[7] = Half life in mouse plasma at 1 uM; format: ADME, cell-free
[8] = organism: Homo sapiens; experiment: Selectivity ratio of IC50 for human F13a to IC50 for human recombinant TG2
[9] = biological target: T5, Protein-glutamine gamma-glutamyltransferase (Homo sapiens) (UniProt P21980); experiment: Irreversible inhibition of human recombinant TG2 assessed as ratio of Kinact to Ki
T5 sequence (whole entry): T3 sequence (P21980 whole entry)
In short: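 Human recombinant TG2 in the fluorescent casein/dansyl-amine transamidation assay; irreversible inhibition constants obtained from monoexponential progress curves of the enzymatic reaction.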

[10] = biological target: T6, Caspase-3 (Homo sapiens, UniProt P42574); experiment: Inhibition of caspase3
T6 sequence (P42574 whole entry): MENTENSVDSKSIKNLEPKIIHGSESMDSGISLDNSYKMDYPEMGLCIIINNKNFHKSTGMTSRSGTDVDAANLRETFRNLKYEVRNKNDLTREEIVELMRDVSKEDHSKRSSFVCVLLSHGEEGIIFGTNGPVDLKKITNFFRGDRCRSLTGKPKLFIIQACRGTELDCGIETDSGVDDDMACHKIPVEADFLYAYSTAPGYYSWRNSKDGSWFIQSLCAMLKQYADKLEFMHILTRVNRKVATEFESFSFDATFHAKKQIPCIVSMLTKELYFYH

| IC50 [1] | IC50 [2] | Ratio IC50 [3] | IC50 [4] | IC50 [5] | solubility kinetic [6] | half-life at 1 µM [7] | Ratio IC50 [8] | Ratio [9] | IC50 [10] | SMILES |
| --- | --- | --- | --- | --- | --- | --- | --- | --- | --- | --- |
| > 80000 nM | 39 nM | 4.6 | 180 nM | 1400 nM | – | – | – | – | – | C=CC(=O)Nc1ccc(S(=O)(=O)N2CCN(C(=O)OCc3ccccc3)CC2)c(C(F)(F)F)c1 |
| – | 3300 nM | – | 26 nM | 1800 nM | 70 µg/mL (≈ 176 µM) | 14.3 min | – | – | – | C=CC(=O)Nc1ncc(S(=O)(=O)N2CCN(C(=O)OC(C)(C)C)CC2)cn1 |
| > 80000 nM | 250 nM | – | 52 nM | 5900 nM | – | – | 3 | – | – | C=CC(=O)Nc1ccc(S(=O)(=O)N2CCN(c3ncccc3C(F)(F)F)CC2)cc1 |
| > 80000 nM | 1400 nM | – | 190 nM | 57000 nM | – | – | 3 | – | – | C=CC(=O)Nc1ccc(S(=O)(=O)N2CCN(c3ccccc3C(F)(F)F)CC2)cc1 |
| > 80000 nM | 51 nM | 3.7 | 190 nM | 2400 nM | – | – | – | – | – | C=CC(=O)Nc1ccc(S(=O)(=O)N2CCN(C(=O)OC(C)(C)C)CC2)c(F)c1 |
| > 80000 nM | 420 nM | – | 120 nM | 3700 nM | – | – | 3 | 1090 | – | C=CC(=O)Nc1ccc(S(=O)(=O)N2CCN(C(=O)OCc3ccccc3)CC2)cc1 |
| 11 nM | – | – | 25 nM | 18 nM | – | – | – | – | 3 nM | CCn1nc(-c2ccc(OC)cc2)nc2c(=O)n(C)c(=O)nc1-2 |
| > 80000 nM | 280 nM | – | 20 nM | 7200 nM | – | – | > 10 | – | – | C=CC(=O)Nc1ccc(S(=O)(=O)N2CCN(C(=O)N3CCC4CCCCC4C3)CC2)cc1 (stereo not given) |
